Test results taken from ChEMBL document CHEMBL1146764, “Synthesis and evaluation of novel 1,4-naphthoquinone derivatives as antiviral, antifungal and anticancer agents” (2004).
Converted amounts (≈) assume the structure as drawn.

Tests used:
Microsporum canis = experiment: Minimum inhibitory concentration towards Microsporum canis; assay type: functional
Cryptococcus neoformans [1] = experiment: Minimum inhibitory concentration towards Cryptococcus neoformans; assay type: functional
Trichophyton benhamiae = experiment: Minimum inhibitory concentration towards Trichophyton mentagrophytes; assay type: functional, Trichophyton mentagraphytes
Candida albicans [2] = experiment: Minimum inhibitory concentration towards Candida albicans; assay type: functional
Pseudomonas aeruginosa = experiment: Minimum inhibitory concentration towards Pseudomonas aeruginosa; assay type: functional
Klebsiella pneumoniae = experiment: Minimum inhibitory concentration towards Klebsiella pneumoniae; assay type: functional
Aspergillus fumigatus = experiment: Minimum inhibitory concentration towards Aspergillus fumigatus; assay type: functional
[3] = tested on: Agrobacterium tumefaciens; experiment: Minimum inhibitory concentration towards Agrobacterium tumefaciens; assay type: functional
Staphylococcus aureus = experiment: Minimum inhibitory concentration towards Staphylococcus aureus; assay type: functional
Candida albicans [4] = experiment: Minimum inhibitory concentration towards C. albicans; value ranges from 7.8-7.9 ug/mL; assay type: functional, organism-based
Cryptococcus neoformans [5] = experiment: Minimum inhibitory concentration towards C. neoformans; value ranges from 3.5-3.9 ug/mL; assay type: functional, organism-based
Influenza A virus = experiment: In vitro antiviral activity of compound against Influenza-A virus; assay type: functional
Rattus norvegicus [6] = experiment: Anticancer activity against lymphoid leukemia P388 in rats at a dose of 10 mg/kg; assay type: functional
Procedure, shortened: (§1)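 Lymphoid leukaemia P 388 in rats, four animals per group, given 10 mg/kg. Survivors counted. Activity expressed as T/C (%) of treated versus control.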

Rattus norvegicus [7] = experiment: Number of survivors out of 4 rats treated at 10 mg/kg; assay type: functional; procedure, shortened: as §1
Rattus norvegicus [8] = experiment: Anticancer activity against Lymphoid Leukemia L-1210 in rats at dose of 1.56 mg/kg; assay type: functional
Procedure, shortened: (§2)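 Lymphoid leukaemia L-1210 in rats, six animals per dose group, doses 1.56–25 mg/kg. Survivors counted per group. T/C (%) compares a tumour evaluation parameter in treated versus control animals.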

Rattus norvegicus [9] = experiment: Number of survivors out of 6 rats treated at 6.25 mg/kg; assay type: functional; procedure, shortened: as §2
Rattus norvegicus [10] = experiment: Anticancer activity against Lymphoid Leukemia L-1210 in rats at dose of 6.25 mg/kg; assay type: functional; procedure, shortened: as §2
Rattus norvegicus [11] = experiment: Number of survivors out of 6 rats treated at 1.56 mg/kg; assay type: functional; procedure, shortened: as §2
Rattus norvegicus [12] = experiment: Number of survivors out of 6 rats treated at 3.12 mg/kg; assay type: functional; procedure, shortened: as §2
Rattus norvegicus [13] = experiment: Anticancer activity against Lymphoid Leukemia L-1210 in rats at dose of 3.12 mg/kg; assay type: functional; procedure, shortened: as §2
Rattus norvegicus [14] = experiment: Anticancer activity against Lymphoid Leukemia L-1210 in rats at dose of 25.0 mg/kg; Toxic; assay type: functional, organism-based; set-up: dose 25 mg/kg
Rattus norvegicus [15] = experiment: Number of survivors out of 6 rats treated at 12.5 mg/kg; assay type: functional
Rattus norvegicus [16] = experiment: Number of survivors out of 6 rats treated at 25 mg/kg; assay type: functional; procedure, shortened: as §2
Rattus norvegicus [17] = experiment: Anticancer activity against Lymphoid Leukemia L-1210 in rats at dose of 12.5 mg/kg; assay type: functional

Molecule	MIC (Microsporum canis) [µg/mL]	MIC (Cryptococcus neoformans [1]) [µg/mL]	MIC (Trichophyton benhamiae) [µg/mL]	MIC (Candida albicans [2]) [µg/mL]	MIC (Pseudomonas aeruginosa) [µg/mL]	MIC (Klebsiella pneumoniae) [µg/mL]	MIC (Aspergillus fumigatus) [µg/mL]	MIC [3] [µg/mL]	MIC (Staphylococcus aureus) [µg/mL]	further results
C[C@@H]1[C@H](O)[C@@H](C)/C=C/C=C/C=C/C=C/C=C/C=C/C=C/[C@H](O[C@@H]2O[C@H](C)[C@@H](O)[C@H](N)[C@@H]2O)C[C@@H]2O[C@](O)(C[C@@H](O)C[C@@H](O)[C@H](O)CC[C@@H](O)C[C@@H](O)CC(=O)O[C@H]1C)C[C@H](O)[C@H]2C(=O)O [AMPHOTERICIN B]	1.56 (≈ 1.69 µM)	0.78 (≈ 0.844 µM)	1.56 (≈ 1.69 µM)	0.39 (≈ 0.422 µM)	–	–	–	–	–	–
O=C(O)c1ccccc1SC1=CC(=O)c2c(Cl)ccc(O)c2C1=O	> 50	> 50	25 (≈ 69.3 µM)	> 50	50 (≈ 139 µM)	25 (≈ 69.3 µM)	> 50	> 50	> 50	–
NYSTATIN	–	–	–	–	–	–	–	–	–	MIC (Candida albicans [4]): 7.9 µg/mL; MIC (Cryptococcus neoformans [5]): 3.9 µg/mL
O=C1C(=O)c2ccccc2C(O)=C1Sc1ccccc1	25 (≈ 88.6 µM)	> 50	6.25 (≈ 22.1 µM)	25 (≈ 88.6 µM)	–	–	> 50	–	–	Inhibition (Influenza A virus): 50%
O=C(O)CCCSC1=CC(=O)c2c(Cl)ccc(O)c2C1=O	> 50	> 50	25 (≈ 76.5 µM)	> 50	–	–	> 50	–	–	–
Clc1ccc(COC(Cn2ccnc2)c2ccc(Cl)cc2Cl)c(Cl)c1 (stereo not drawn) [MICONAZOLE]	< 0.78	12.5 (≈ 30 µM)	< 0.78	25 (≈ 60.1 µM)	–	–	12.5 (≈ 30 µM)	–	–	–
GENTAMICIN	–	–	–	–	0.78	0.39	–	–	0.78	–
O=C(O)CCCSC1=CC(=O)c2c(O)ccc(O)c2C1=O	3.12 (≈ 10.1 µM)	1.56 (≈ 5.06 µM)	3.12 (≈ 10.1 µM)	3.12 (≈ 10.1 µM)	> 50	50 (≈ 162 µM)	> 50	12.5 (≈ 40.5 µM)	> 50	–
O=C1C=CC(=O)c2c1c(O)c1sc3ccccc3c(=O)c1c2O	> 50	> 50	25 (≈ 77.1 µM)	> 50	–	–	> 50	–	–	–
O=C1C(Sc2cccc3ccccc23)=C(Sc2cccc3ccccc23)C(=O)c2ccccc21	–	–	–	–	> 50	> 50	–	> 50	50 (≈ 105 µM)	–
O=C1C(Sc2ccccc2)=C(Sc2ccccc2)C(=O)c2c(Cl)ccc(O)c21	50 (≈ 118 µM)	> 50	> 50	> 50	–	–	50 (≈ 118 µM)	–	–	–
O=C1C=C(SCCC(=O)N2CCCCC2)C(=O)c2ccccc21	–	–	–	–	–	–	–	–	–	T/C (Rattus norvegicus [6]): 30%; Survivors (Rattus norvegicus [7]): 4
O=C(O)CCCSC1=CC(=O)c2ccccc2C1=O	> 50	> 50	25 (≈ 90.5 µM)	> 50	–	50 (≈ 181 µM)	> 50	–	12.5 (≈ 45.2 µM)	T/C (Rattus norvegicus [8]): 89%; Survivors (Rattus norvegicus [9]): 6; T/C (Rattus norvegicus [10]): 100%; Survivors (Rattus norvegicus [11]): 6; Survivors (Rattus norvegicus [12]): 6; T/C (Rattus norvegicus [13]): 96%
O=C(O)CCSC1=CC(=O)c2c(O)ccc(O)c2C1=O	–	–	–	–	–	–	–	–	–	Inhibition (Influenza A virus): 52%
O=C1C=CC(=O)C(Sc2ccccc2C(=O)O)=C1	> 50	50 (≈ 192 µM)	> 50	> 50	25 (≈ 96.1 µM)	25 (≈ 96.1 µM)	> 50	> 50	> 50	–
O=C(O)CCSC1=CC(=O)c2ccccc2C1=O	–	–	–	–	12.5 (≈ 47.7 µM)	50 (≈ 191 µM)	–	25 (≈ 95.3 µM)	12.5 (≈ 47.7 µM)	T/C (Rattus norvegicus [14]): Toxic; Survivors (Rattus norvegicus [15]): 6; Survivors (Rattus norvegicus [16]): 1; Survivors (Rattus norvegicus [9]): 6; T/C (Rattus norvegicus [10]): 115%; T/C (Rattus norvegicus [17]): 110%
NC(=O)CCSC1=CC(=O)c2ccccc2C1=O	–	–	–	–	–	–	–	–	–	T/C (Rattus norvegicus [6]): 49%; Survivors (Rattus norvegicus [7]): 4
O=C1C(Sc2cccc3ccccc23)=C(Sc2cccc3ccccc23)C(=O)c2c(Cl)ccc(O)c21	> 50	> 50	50 (≈ 95.2 µM)	50 (≈ 95.2 µM)	–	–	> 50	–	–	–
O=C1C=C(Sc2ccccc2)C(=O)c2ccccc21	< 0.98	1.56 (≈ 5.86 µM)	< 0.78	12.5 (≈ 46.9 µM)	> 50	> 50	25 (≈ 93.9 µM)	> 50	25 (≈ 93.9 µM)	–
